Measured values pooled from the literature.
Each line is one published result; the experiments were not run side by side.
Target: Tyrosine-protein kinase ITK/TSK (ITK, Homo sapiens, UniProt Q08881)
Residues used in one study (Q08881 1-620): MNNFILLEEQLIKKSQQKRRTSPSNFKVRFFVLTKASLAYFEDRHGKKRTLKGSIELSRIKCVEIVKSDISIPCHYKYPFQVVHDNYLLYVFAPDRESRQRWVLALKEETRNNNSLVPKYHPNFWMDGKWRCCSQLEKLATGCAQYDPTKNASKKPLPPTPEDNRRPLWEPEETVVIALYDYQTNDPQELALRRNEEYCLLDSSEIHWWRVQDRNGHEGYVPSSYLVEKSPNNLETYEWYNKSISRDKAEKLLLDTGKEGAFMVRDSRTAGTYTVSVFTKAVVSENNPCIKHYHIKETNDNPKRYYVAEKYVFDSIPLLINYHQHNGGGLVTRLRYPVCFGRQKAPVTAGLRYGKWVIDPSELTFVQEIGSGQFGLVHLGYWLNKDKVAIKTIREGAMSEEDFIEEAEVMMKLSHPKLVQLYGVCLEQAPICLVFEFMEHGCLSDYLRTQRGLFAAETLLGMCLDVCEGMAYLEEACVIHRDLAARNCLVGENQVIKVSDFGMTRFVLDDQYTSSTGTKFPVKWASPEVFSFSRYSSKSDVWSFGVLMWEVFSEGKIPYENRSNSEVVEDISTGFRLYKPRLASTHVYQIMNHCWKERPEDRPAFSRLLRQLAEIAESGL

Structure (SMILES)	test	setting	remaining binding [%]
C[C@@H]1CCN(c2nccc(-c3cnn4ncccc34)n2)C1	binding	1 µM	91
COc1cnc(Nc2cccc(S(N)(=O)=O)c2)nc1N1CCN(c2ccccc2)C(=O)C1	binding, competition with immobilised ligand	1 µM	100
O=C(c1ccc(Nc2nccc(-c3cc4ccccc4s3)n2)cc1)N1CCC(N2CCCC2)CC1	binding, competition with immobilised ligand	1 µM	96
CCN1CCN(Cc2ccc(C(=O)Nc3ccc(C)c(Oc4ccc5c(c4)CC(=O)N5)c3)cc2C(F)(F)F)CC1	binding, competition with immobilised ligand	1 µM	72
COc1ccc2c(c1)O[C@H](c1ccc(OC)c(OC)c1)C[C@@H]2NC(=O)C1(c2ccc3c(c2)OC(F)(F)O3)CC1	cell-free assay, competition with immobilised ligand	1 µM	100
O=C(c1ccc(Nc2ncc(Cl)c(-c3ccc(Cl)s3)n2)cc1)N1CCC(N2CCCC2)CC1	binding, competition with immobilised ligand	1 µM	29
Nc1ncc2c(n1)-c1c([nH]c3ccc(C#CC4CC4)cc13)CCCC2	binding, competition with immobilised ligand	1 µM	92
O=C(O)[C@H]1[C@H](Cn2nnc3ccccc3c2=O)CC[C@@H]1C(=O)c1ccc(OCCC2CCOCC2)cc1	cell-free assay, competition with immobilised ligand	1 µM	100
CN(C)c1nccc(-c2cnn3ncccc23)n1	binding	1 µM	100
Cc1c(NC(=O)c2cc(C(N)=O)nc3cc(F)ccc23)c(C(F)(F)F)nn1Cc1ccc(C#N)cc1	cell-free assay, competition with immobilised ligand	1 µM	78
Cc1cnc(Nc2ccc(C(=O)N3CCC(N4CCCC4)CC3)cc2)nc1-c1cc2ccccc2s1	binding, competition with immobilised ligand	1 µM	59
N[C@H]1CCN(c2nccc(-c3cnn4ncccc34)n2)C1	binding	1 µM	100
O=C(NCC1CCOCC1)c1n[nH]cc1NC(=O)c1c(F)cccc1F	binding, competition with immobilised ligand	1 µM	100
CN(C)c1ncc(F)c(-c2cnn3ncccc23)n1	binding	1 µM	100
COc1cc(-c2cn(C3CCc4c(F)cccc4N(CC(F)(F)F)C3=O)nn2)ccc1-n1cnc(C)c1 (centres unmarked)	cell-free assay, competition with immobilised ligand	1 µM	100
COc1ncc2cc3ccccc3nc2c1C#N	cell-free assay, competition with immobilised ligand	5 µM	97
CN(C)c1nccc(-c2cnc3ncccn23)n1	binding	1 µM	88
CCC(=N\O)/C(C)=C/c1ccc(F)cc1	cell-free assay, competition with immobilised ligand	1 µM	90
F[C@@H]1CCN(c2nccc(-c3cnn4ncccc34)n2)C1	binding	1 µM	100
CN1CCN(c2cnc3c(C4CCN(C(=O)c5ccc(OC(F)(F)F)cc5N)CC4)ncnc3c2)CC1	cell-free assay, competition with immobilised ligand	1 µM	100
